From ChEMBL document CHEMBL4834404, “Template-Hopping Approach Leads to Potent, Selective, and Highly Soluble Bromo and Extraterminal Domain (BET) Second Bromodomain (BD2) Inhibitors” (J Med Chem, 2021)
Values after ≈ are worked out from the molar mass of the structure shown.

Key:
[1] = biological target: T1, Bromodomain-containing protein 3 (Homo sapiens, UniProt Q15059); assay: Inhibition of 6His-Thr-BRD3 (1 to 435 residues) BD1 domain (unknown origin) incubated for 30 mins by TR-FRET assay
Target sequence in this assay (Q15059 whole entry, the tested form may be a part): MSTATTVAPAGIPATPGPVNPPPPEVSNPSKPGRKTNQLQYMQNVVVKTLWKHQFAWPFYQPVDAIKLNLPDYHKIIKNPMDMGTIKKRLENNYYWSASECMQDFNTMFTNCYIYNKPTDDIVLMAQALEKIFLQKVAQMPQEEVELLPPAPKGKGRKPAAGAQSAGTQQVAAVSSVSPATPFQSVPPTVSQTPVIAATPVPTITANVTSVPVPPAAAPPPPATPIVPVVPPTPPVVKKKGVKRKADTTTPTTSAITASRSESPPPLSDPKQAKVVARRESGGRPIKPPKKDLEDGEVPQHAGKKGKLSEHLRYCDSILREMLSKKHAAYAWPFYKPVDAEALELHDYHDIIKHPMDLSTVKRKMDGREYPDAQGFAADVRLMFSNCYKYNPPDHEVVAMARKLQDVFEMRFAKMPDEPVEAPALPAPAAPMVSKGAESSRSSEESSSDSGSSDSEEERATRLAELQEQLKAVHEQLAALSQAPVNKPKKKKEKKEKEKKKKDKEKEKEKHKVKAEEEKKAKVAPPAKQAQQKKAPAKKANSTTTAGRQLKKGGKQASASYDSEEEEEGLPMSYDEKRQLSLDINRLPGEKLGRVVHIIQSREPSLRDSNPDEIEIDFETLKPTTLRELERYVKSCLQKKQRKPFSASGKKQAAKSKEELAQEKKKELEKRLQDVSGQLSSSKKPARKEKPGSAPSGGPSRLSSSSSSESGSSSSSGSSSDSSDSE

[2] = biological target: Voltage-gated inwardly rectifying potassium channel KCNH2 (Homo sapiens, UniProt Q12809); assay: Inhibition of human ERG
Sequence of Voltage-gated inwardly rectifying potassium channel KCNH2 (Q12809 whole entry, the tested form may be a part): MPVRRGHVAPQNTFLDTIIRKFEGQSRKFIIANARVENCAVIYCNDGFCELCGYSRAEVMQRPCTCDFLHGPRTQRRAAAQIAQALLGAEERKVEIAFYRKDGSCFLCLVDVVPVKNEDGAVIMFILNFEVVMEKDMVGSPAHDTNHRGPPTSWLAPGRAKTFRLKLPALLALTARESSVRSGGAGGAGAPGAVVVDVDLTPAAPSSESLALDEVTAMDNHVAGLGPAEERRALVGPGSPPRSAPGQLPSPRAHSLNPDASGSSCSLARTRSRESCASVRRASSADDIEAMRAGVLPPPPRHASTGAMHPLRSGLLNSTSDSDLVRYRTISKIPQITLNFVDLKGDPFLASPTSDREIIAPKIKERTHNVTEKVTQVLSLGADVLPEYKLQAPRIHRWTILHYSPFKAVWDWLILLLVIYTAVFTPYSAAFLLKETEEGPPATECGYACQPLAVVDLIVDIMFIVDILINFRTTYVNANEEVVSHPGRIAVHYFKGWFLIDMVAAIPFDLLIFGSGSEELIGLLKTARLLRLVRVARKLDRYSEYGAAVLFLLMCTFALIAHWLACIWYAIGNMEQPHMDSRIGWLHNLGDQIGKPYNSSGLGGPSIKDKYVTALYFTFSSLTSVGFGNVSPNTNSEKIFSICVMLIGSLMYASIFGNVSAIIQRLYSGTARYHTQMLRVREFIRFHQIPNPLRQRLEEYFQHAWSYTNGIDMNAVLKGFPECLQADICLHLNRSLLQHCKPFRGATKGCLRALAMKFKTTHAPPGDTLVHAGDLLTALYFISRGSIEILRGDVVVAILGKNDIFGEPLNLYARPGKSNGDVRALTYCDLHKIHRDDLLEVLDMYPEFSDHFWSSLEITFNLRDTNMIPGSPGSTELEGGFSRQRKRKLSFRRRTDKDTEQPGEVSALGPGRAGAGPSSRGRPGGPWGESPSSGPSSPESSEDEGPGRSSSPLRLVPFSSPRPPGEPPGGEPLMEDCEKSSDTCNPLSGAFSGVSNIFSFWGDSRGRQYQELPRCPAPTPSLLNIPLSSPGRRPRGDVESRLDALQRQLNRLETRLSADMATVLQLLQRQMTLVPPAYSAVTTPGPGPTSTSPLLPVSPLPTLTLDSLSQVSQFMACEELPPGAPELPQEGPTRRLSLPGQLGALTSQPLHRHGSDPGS

[3] = biological target: T2, Bromodomain-containing protein 2 (Homo sapiens, UniProt P25440); assay: Inhibition of 6His-Thr-BRD2 (1 to 473 residues) BD2 domain Y386A or Y113A mutant (unknown origin) incubated for 30 mins by TR-FRET assay
T2 sequence (P25440 whole entry, the tested form may be a part): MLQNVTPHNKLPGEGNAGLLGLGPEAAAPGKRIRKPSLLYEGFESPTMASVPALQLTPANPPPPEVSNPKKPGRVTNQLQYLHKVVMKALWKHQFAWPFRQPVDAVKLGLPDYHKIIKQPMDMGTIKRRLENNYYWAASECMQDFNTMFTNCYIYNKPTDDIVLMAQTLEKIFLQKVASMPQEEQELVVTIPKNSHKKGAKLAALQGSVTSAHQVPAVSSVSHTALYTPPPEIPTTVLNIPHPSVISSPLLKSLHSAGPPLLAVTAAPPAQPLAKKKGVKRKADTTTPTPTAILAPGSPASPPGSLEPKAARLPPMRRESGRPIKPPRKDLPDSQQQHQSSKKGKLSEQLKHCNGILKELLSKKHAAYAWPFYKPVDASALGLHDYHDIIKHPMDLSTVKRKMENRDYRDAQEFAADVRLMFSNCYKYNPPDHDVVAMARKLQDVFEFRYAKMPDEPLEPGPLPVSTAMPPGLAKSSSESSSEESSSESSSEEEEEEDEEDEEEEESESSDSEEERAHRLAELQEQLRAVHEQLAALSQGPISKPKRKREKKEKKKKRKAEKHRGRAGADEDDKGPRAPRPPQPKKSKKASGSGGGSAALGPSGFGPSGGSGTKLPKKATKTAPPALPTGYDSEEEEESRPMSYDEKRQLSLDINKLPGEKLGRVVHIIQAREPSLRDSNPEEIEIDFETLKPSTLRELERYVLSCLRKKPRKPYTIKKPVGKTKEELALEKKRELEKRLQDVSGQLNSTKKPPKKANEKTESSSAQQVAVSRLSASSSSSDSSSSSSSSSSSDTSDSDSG

[4] = biological target: Albumin (Homo sapiens, UniProt P02768); assay: Binding affinity to human serum albumin; assay type: ADME; settings: isolated protein
Sequence of Albumin (P02768 whole entry): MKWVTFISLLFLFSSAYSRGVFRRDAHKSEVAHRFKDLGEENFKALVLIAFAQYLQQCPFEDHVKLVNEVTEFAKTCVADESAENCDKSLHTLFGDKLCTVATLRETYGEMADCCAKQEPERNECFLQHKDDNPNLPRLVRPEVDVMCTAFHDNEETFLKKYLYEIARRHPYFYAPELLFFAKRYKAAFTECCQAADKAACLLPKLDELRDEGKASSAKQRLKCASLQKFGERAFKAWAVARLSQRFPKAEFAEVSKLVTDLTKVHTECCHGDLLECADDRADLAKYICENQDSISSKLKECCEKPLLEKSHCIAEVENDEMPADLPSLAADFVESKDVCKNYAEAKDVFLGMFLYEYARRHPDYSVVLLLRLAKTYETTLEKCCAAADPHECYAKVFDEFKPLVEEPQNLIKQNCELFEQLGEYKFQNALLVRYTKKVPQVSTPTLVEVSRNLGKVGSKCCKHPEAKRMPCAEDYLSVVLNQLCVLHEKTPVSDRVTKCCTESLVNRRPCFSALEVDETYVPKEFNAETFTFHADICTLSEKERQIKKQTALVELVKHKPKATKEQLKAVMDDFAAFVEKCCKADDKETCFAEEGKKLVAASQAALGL
Outline: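 Chromatographic binding on chemically bonded HSA column (50 × 3 mm), 1.8 mL/min; mobile phase 50 mM ammonium acetate pH 7.4 with 2-propanol gradient (0−30% over 3 min, hold to 6 min, back to 0%); gradient retention time recorded.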

[5] = Metabolic stability in human Hepatocyte assessed as intrinsic clearance at 0.5 uM incubated for 120 mins by LC-MS/MS analysis; assay type: ADME, tissue-based; settings: hepatocytes, 2 h
[6] = Permeability of compound; assay type: ADME; settings: not told; read-out: permeability
[7] = Half life in Wistar Han rat at 1 mg/kg, iv measured upto 7 hrs by LC-MS/MS analysis; assay type: ADME, organism-based; settings: in vivo
Outline: (§1)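 Surgically cannulated male Wistar Han rats (femoral vein dosing, jugular vein sampling), given 1 h iv infusion at target 1 mg/kg, 0.2 mg/mL in DMSO/10% (w/v) Kleptose HPB in saline (2:98 v/v); n = 1. Serial 25 μL blood samples predose to 7 h; parent compound by LC-MS/MS (LLQ 1−2 ng/mL); non-compartmental analysis of blood concentration−time profiles.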

[8] = Fraction unbound in Wistar Han rat at 1 mg/kg, iv measured upto 4 hrs by LC-MS/MS analysis; assay type: ADME, organism-based
Outline: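 Control Wistar Han rat blood dialyzed against PBS by rapid equilibrium dialysis, 4 h at 37 °C, compound at 200 and 1000 ng/mL; matrix-matched aliquots analysed by LC-MS/MS; unbound fraction from buffer/blood peak area ratios, mean of the two concentrations.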

[9] = Inhibition of LPS-induced MCP1 production in PBMC (unknown origin); assay type: functional, tissue-based
[10] = AUC in Wistar Han rat at 1 mg/kg, iv measured upto 7 hrs by LC-MS/MS analysis; assay type: ADME, organism-based; design: route intravenous, dose 1 mg/kg, time <=7; settings: in vivo; outline: as §1
[11] = tested on: Blood; assay: Inhibition of LPS-stimulated MCP-1 production in human whole blood incubated for 24 hrs by mesoscale assay; assay type: functional, tissue-based
Outline: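 Sodium-heparinized human whole blood preincubated 30 min with compound (DMSO dilutions, 140× stocks) at 37 °C, 5% CO₂, then stimulated with Salmonella typhosa LPS (200 ng/mL final) for 24 h. PBS added, plates centrifuged, supernatant MCP-1 quantified by MesoScale Discovery immunoassay.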

[12] = Metabolic stability in rat Hepatocyte assessed as intrinsic clearance at 0.5 uM incubated for 60 mins by LC-MS/MS analysis; assay type: ADME, tissue-based; settings: hepatocytes, 1 h
[13] = biological target: Bromodomain-containing protein 4 (Homo sapiens, UniProt O60885, Y390A); assay: Inhibition of 6His-Thr-BRD4 (1 to 477 residues) BD2 domain Y390A mutant (unknown origin) incubated for 30 mins by TR-FRET assay
[14] = biological target: Bromodomain-containing protein 4 (Homo sapiens, UniProt O60885, Y97A); assay: Inhibition of 6His-Thr-BRD4 (1 to 477 residues) BD1 Y97A mutant (unknown origin) incubated for 30 mins by TR-FRET assay
[15] = organism: Homo sapiens; assay: Selectivity index, ratio of pIC50 of BRD4 BD1 (unknown origin) to pIC50 of BRD4 BD2 (unknown origin)
[16] = Clearance in Wistar Han rat at 1 mg/kg, iv measured upto 7 hrs by LC-MS/MS analysis; assay type: ADME, organism-based; settings: in vivo; outline: as §1
[17] = Oral bioavailability in Wistar Han rat at 3 mg/kg measured upto 24 hrs by LC-MS/MS analysis; assay type: ADME, organism-based; settings: in vivo
Outline: (§2)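 Three naive male Wistar Han rats dosed by oral gavage at target 3 mg/kg, suspended in 1% (w/v) methylcellulose aq at 0.6 mg/mL. Serial 25 μL blood samples via tail vein up to 24 h; parent compound by LC-MS/MS (LLQ 1 ng/mL) against standards in control blood; non-compartmental PK analysis.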

[18] = Unbound clearance in Wistar Han rat at 1 mg/kg, iv measured upto 7 hrs by LC-MS/MS analysis; assay type: ADME, organism-based; settings: in vivo
[19] = Dose normalized AUC in Wistar Han rat at 3 mg/kg, po measured upto 24 hrs by LC-MS/MS analysis; assay type: ADME, organism-based; settings: in vivo; outline: as §2
[20] = Solubility of compound by CLND assay; assay type: physicochemical
[21] = Volume of distribution at steady state in Wistar Han rat at 1 mg/kg, iv measured upto 7 hrs by LC-MS/MS analysis; assay type: ADME, organism-based; settings: in vivo, read-out: Vdss; outline: as §1
[22] = biological target: T1, Bromodomain-containing protein 3; assay: Inhibition of 6His-Thr-BRD3 (1 to 435 residues) BD2 domain Y348A or Y73A mutant (unknown origin) incubated for 30 mins by TR-FRET assay
Target sequence in this assay (Q15059 2-726 limits assumed): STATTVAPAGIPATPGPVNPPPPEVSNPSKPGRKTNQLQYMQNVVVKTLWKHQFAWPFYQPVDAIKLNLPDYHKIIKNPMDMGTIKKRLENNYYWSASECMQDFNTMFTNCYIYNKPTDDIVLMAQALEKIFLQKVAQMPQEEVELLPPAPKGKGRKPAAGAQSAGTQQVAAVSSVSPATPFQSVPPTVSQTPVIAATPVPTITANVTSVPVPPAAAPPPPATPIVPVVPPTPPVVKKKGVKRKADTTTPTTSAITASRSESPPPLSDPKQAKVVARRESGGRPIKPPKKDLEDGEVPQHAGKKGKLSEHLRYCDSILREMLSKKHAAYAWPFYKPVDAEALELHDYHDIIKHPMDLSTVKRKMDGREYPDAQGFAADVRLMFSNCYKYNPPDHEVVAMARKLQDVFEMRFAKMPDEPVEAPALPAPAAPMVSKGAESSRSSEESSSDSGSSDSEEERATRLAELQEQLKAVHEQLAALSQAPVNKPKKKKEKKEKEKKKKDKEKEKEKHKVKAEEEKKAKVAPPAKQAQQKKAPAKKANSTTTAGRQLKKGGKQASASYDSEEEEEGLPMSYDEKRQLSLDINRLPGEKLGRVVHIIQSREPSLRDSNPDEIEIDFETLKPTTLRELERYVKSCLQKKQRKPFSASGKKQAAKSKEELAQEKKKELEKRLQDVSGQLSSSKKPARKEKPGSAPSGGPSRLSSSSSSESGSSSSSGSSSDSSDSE

[23] = biological target: T2, Bromodomain-containing protein 2; assay: Inhibition of 6His-Thr-BRD2 (1 to 473 residues) BD1 domain (unknown origin) incubated for 30 mins by TR-FRET assay
[24] = biological target: T3, Bromodomain testis-specific protein (Homo sapiens, UniProt Q58F21); assay: Inhibition of 6His-FLAG-Tev-BRDT (1 to 397 residues) BD1 domain (unknown origin) incubated for 30 mins by TR-FRET assay
[25] = biological target: T3, Bromodomain testis-specific protein; assay: Inhibition of 6His-FLAG-Tev-BRDT (1 to 397 residues) BD2 domain Y309A or Y66A mutant (unknown origin) incubated for 30 mins by TR-FRET assay
[26] = Solubility of the compound in pH 6.5 FaSSIF at 1 mg measured after 4 hrs by HPLC analysis; assay type: physicochemical

| SMILES | IC50 [1] | IC50 [2] | pIC50 [3] | Activity [4] | CLH [5] | Papp [6] | half-life [7] | IC50 [9] | AUC at 7 h [10] | IC50 [11] | CLH [12] | IC50 [13] | IC50 [14] | Ratio pIC50 [15] | clearance [16] | bioavailability [17] | CL free [18] | AUC/dose [19] | solubility kinetic [20] | Vd [21] | also measured |
| --- | --- | --- | --- | --- | --- | --- | --- | --- | --- | --- | --- | --- | --- | --- | --- | --- | --- | --- | --- | --- | --- |
| C[C@H](Oc1ccc(C(=O)NC2CC2)cc1-c1cn(C)nn1)c1ccccn1 | 12.6 µM | 39.8 µM | 6.6 | 84% | < 0.45 mL/min/g | 15 ×10⁻⁶ cm/s | 99 min | 0.0158 µM | 1180 ng·h/mL | 0.398 µM | < 0.8 mL/min/g | 0.0501 µM | 5.01 µM | 100 | 14 mL/min/kg | 32% | 19 mL/min/kg | 23 kg·min/L | 145 µg/mL (≈ 399 µM) | 1.8 L/kg | fraction unbound at 4 h [8]: 0.76; pIC50 [22]: 7.1; IC50 [23]: 39.8 µM |
| CCNC(=O)c1cc(Cc2cccc3[nH]ccc23)nc(-c2cn(C)nn2)c1 | 31.6 µM | 31.6 µM | 7.3 | 90% | < 0.45 mL/min/g | 30 ×10⁻⁶ cm/s | 52.2 min | 0.0251 µM | 778 ng·h/mL | 0.398 µM | 1.98 mL/min/g | 0.0316 µM | 10 µM | 315 | 21 mL/min/kg | 31% | 205 mL/min/kg | 15 kg·min/L | ≥ 148 µg/mL | 1.1 L/kg | IC50 [24]: 25.1 µM; pIC50 [25]: 7.3; pIC50 [22]: 7.5; IC50 [23]: 25.1 µM |
| CC(=O)Nc1c(F)cc(C(=O)N[C@H]2CC[C@H](O)CC2)cc1O[C@@H](C)c1ccccc1 [GSK046] |  |  |  |  |  | 1.7 ×10⁻⁶ cm/s |  |  |  |  |  |  |  |  |  |  |  |  |  |  | solubility at 4 h [26]: 996 µg/mL (≈ 2400 µM) |
| CCNC(=O)c1ccc(OCc2cccc(C)n2)c(-c2cn(C)nn2)c1 | > 50.1 µM | > 50.1 µM | 5.8 | 84% | 1.18 mL/min/g | 47 ×10⁻⁶ cm/s | 27 min | 0.251 µM | 873 ng·h/mL | 2.51 µM | 1.09 mL/min/g | 0.251 µM | 50.1 µM | 200 | 19 mL/min/kg | 59% | 102 mL/min/kg | 30 kg·min/L | ≥ 137 µg/mL | 0.7 L/kg | IC50 [24]: > 50.1 µM; fraction unbound at 4 h [8]: 0.19; pIC50 [25]: 6.4; pIC50 [22]: 6.5; IC50 [23]: > 50.1 µM |
| Cn1cc(-c2cc(C(=O)NCCC[C@@]3(F)CCCNC3)cc(Cc3ccccc3)n2)nn1 |  |  |  |  |  | 2.3 ×10⁻⁶ cm/s |  |  |  |  |  | 0.01 µM | 5.01 µM | 500 |  |  |  |  | ≥ 172 µg/mL |  |  |
| CCNC(=O)c1cc(Cc2ccccc2)nc(C(=O)NC)c1 |  |  |  |  |  | 39 ×10⁻⁶ cm/s |  |  |  |  |  |  |  |  |  |  |  |  | ≥ 102 µg/mL |  | solubility at 4 h [26]: 310 µg/mL (≈ 1040 µM) |
